Published values gathered from unrelated publications.
Protocols differ between the studies behind these lines.
Target: Vascular endothelial growth factor receptor 2 (KDR, Homo sapiens, UniProt P35968)

SMILES | effect on | method | tested at | remaining binding [%]
O=C(NCc1ncc(C(F)(F)F)cc1Cl)c1ccc2c(c1)C1(CCS(=O)(=O)CC1)[C@H](C1CC1)N2S(=O)(=O)c1ccc(F)cc1 | cell-free assay | competition with immobilised ligand | 1 µM | 83
C[C@@H]1CN(c2ccc3ncc(-c4ccc5[nH]nc(C6CC6)c5c4)n3n2)C[C@H](C)O1 | binding | competition with immobilised ligand | 50 nM | 86
COC(=O)Nc1nc2ccc(C(=O)c3ccccc3)cc2[nH]1 | cell-free assay | competition with immobilised ligand | 10 µM | 30
CCN1CCN(Cc2ccc(C(=O)Nc3ccc(C)c(Oc4ccc5c(c4)CC(=O)N5)c3)cc2C(F)(F)F)CC1 | binding | competition with immobilised ligand | 1 µM | 100
O=C(NCC1CCOCC1)c1n[nH]cc1NC(=O)c1c(F)cccc1F | binding | competition with immobilised ligand | 1 µM | 82
COc1ncc2cc3ccccc3nc2c1C#N | cell-free assay | competition with immobilised ligand | 5 µM | 100
O=C(NCCCN1CCOCC1)c1ccc(Nc2nccc(-c3cc4ccccc4s3)n2)cc1 | binding | competition with immobilised ligand | 1 µM | 72
COCCOc1nc(-c2ccc(Cl)nc2)nc2c1CN(C(=O)c1ncn3ccccc13)CC2 | cell-free assay | competition with immobilised ligand | 0.1 µM | 100
CC(C)(C)c1ccc(-c2nc(CBr)nn2-c2cccc(O)c2)cc1 | cell-free assay | competition with immobilised ligand | 10 µM | 83
O=C(O)[C@H]1[C@H](Cn2nnc3ccccc3c2=O)CC[C@@H]1C(=O)c1ccc(OCCC2CCOCC2)cc1 | cell-free assay | competition with immobilised ligand | 1 µM | 88
N[C@H]1CCN(c2nccc(-c3cnn4ncccc34)n2)C1 | binding | – | 1 µM | 100
CC(=O)C1=C(C)N(c2cccc(C(F)(F)F)c2)C(=O)N[C@@H]1c1ccc(C#N)nc1 | cell-free assay | competition with immobilised ligand | 1 µM | 84
C=CC(=O)N1CCC(C(=O)NCC(=O)N2CCN(c3nc(-c4cnc(N)nc4C(F)F)nc(N4CCOCC4)n3)CC2)CC1 | binding | competition with immobilised ligand | 1 µM | 81
Cc1cnc(Nc2ccc(C(=O)N3CCC(N4CCCC4)CC3)cc2)nc1-c1cc2ccccc2s1 | binding | competition with immobilised ligand | 1 µM | 4.3
F[C@@H]1CCN(c2nccc(-c3cnn4ncccc34)n2)C1 | binding | – | 1 µM | 100
COc1cnc(Nc2cccc(S(N)(=O)=O)c2)nc1N1CCN(c2ccccc2)CC1 | binding | competition with immobilised ligand | 1 µM | 83
O=C(c1ccc(Nc2nccc(-c3cc4ccccc4s3)n2)cc1)N1CCC(N2CCCC2)CC1 | binding | competition with immobilised ligand | 1 µM | 47
Cc1cnn2ncc(-c3ccnc(N(C)C)n3)c2c1 | binding | – | 1 µM | 96
CNC(=O)[C@@H]1CC[C@@H](n2c(-c3ccc4cnccc4c3)nc3ccc(C(=O)NCc4cccc(C(N)=O)c4)cc32)C1 | binding | competition with immobilised ligand | 1 µM | 69
CC1CCCN1c1nccc(-c2cnn3ncccc23)n1 (stereo not shown) | binding | – | 1 µM | 100
COc1ccc2c(O[C@@H]3C[C@H]4C(=O)N[C@]5(C(=O)O)CC5/C=C\CCCCC[C@H](NC(=O)OC5CCCC5)C(=O)N4C3)cc(-c3csc(NC(=O)C(C)C)n3)nc2c1C (stereo partly shown) | cell-free assay | competition with immobilised ligand | 1 µM | 83
CN(C)c1nccc(-c2cnc3ncccn23)n1 | binding | – | 1 µM | 90
O=C(NCCCC1CCCCC1)c1ccc(CNC(=O)c2cnn(-c3ccccc3)c2C(F)(F)F)cc1 | cell-free assay | competition with immobilised ligand | 0.1 µM | 97
C[C@H]1CCN(c2nccc(-c3cnn4ncccc34)n2)C1 | binding | – | 1 µM | 92
CO[C@@H](C)c1c(Nc2ccc([C@@H](N(C)C(=O)C3CCS(=O)(=O)CC3)C(F)(F)F)cc2)cnc2cc(Cl)nn12 | cell-free assay | competition with immobilised ligand | 1 µM | 95
